Results from different studies.
Each line is one published result; the experiments were not run side by side.

SMILES	host	sample	route	dose	setting	Tmax [h]
COc1ccc([C@@H]2CN(C(=O)[C@@H](O)CO)C[C@@]2(C)[C@@H](C)O)cc1OC1CN(c2ccc(C)cn2)C1	human	plasma	oral	1.5 mg	single dose, healthy volunteers	1
CC(=O)Oc1ccccc1C(=O)O	human	plasma	oral	650 mg	healthy volunteers	2.5
C#Cc1cccc(Nc2ncnc3cc(OCCOC)c(OCCOC)cc23)c1	human	plasma	oral	50 mg	patients	4
C=CC(=O)N1CCC(Oc2cc3c(Nc4ccc(Cl)c(Cl)c4F)ncnc3cc2OC)CC1	human	plasma	oral	16 mg	single dose, fed	3.01
Nc1cc(C(F)(F)F)c(-c2cc(N3CCOCC3)nc(N3CCOCC3)n2)cn1	human	plasma	oral	50 mg/day	patients	1.02
CC(C)(Sc1ccncc1-c1ccc(C#N)c2ccccc12)C(=O)O	male human	plasma	oral	20 mg	single dose, fasted, healthy volunteers	0.5
CCO[C@H]1CCN(Cc2c(OC)cc(C)c3[nH]ccc23)[C@H](c2ccc(C(=O)O)cc2)C1	human	plasma	oral	100 mg	multiple doses, twice daily, patients	1.53
CC(C)[C@H](N)C(=O)NCCCS(=O)(=O)O	human	plasma	oral	256.5 mg	multiple doses, twice daily, fasted	0.5
O=C(O)C[C@H](O)C[C@H](O)/C=C/c1c(C2CC2)nc2ccccc2c1-c1ccc(F)cc1	human	plasma	oral	2 mg	single dose, fed, healthy volunteers, tablet	1.13
CNCC[C@H](Oc1cccc2ccccc12)c1cccs1	female human	plasma	oral	30 mg	multiple doses, once daily	4.7
CC(C)(O)c1ccccc1-c1ccc2[nH]c(/C=C/c3ccc(C(F)(F)F)cc3)nc2c1	male human	plasma	oral	5 mg	single dose, fasted	3.95
CCc1nc2c(C)cc(N3CCN(CC(=O)N4CC(O)C4)CC3)cn2c1N(C)c1nc(-c2ccc(F)cc2)c(C#N)s1	human	plasma	oral	1500 mg	fed, healthy volunteers	2
Cc1nc(-c2cn3c(n2)-c2ccc(-c4cnn(C(C)(C)C(N)=O)c4)cc2OCC3)n(C(C)C)n1	human	plasma	oral	6 mg	patients	2.05
C/C(=C\c1csc(C)n1)[C@@H]1C[C@@H]2O[C@]2(C)CCC[C@H](C)[C@H](O)[C@@H](C)C(=O)C(C)(C)[C@@H](O)CC(=O)N1	human	plasma	intravenous	15 mg/m²	patients	0.8
CC(C)(C)N/[N+]([O-])=N/OC1CCN(c2ccc(C#N)cn2)CC1	male human	plasma	oral	–	single dose, healthy volunteers	1 to 2
c1cnc2ccc(Nc3nc(NC4CC4)c4nc[nH]c4n3)cc2c1	human	plasma	oral	100 mg/m²	patients	5.7
CCc1nc(C(N)=O)c(Nc2ccc(N3CCC(N4CCN(C)CC4)CC3)c(OC)c2)nc1NC1CCOCC1	human	plasma	oral	200 mg	multiple doses, patients	5.92

SMILES	host	sample	route	dose	setting	Tmax [h]
Cn1cc(-c2ccc(S(=O)(=O)[C@@H]3C[C@@H](C(=O)NC4(C#N)CC4)N(C(=O)C4(C(F)(F)F)CC4)C3)c(C(F)(F)F)c2)cn1	human	plasma	oral	10 mg	single dose, fasted, healthy volunteers	4.5
C#C[C@]1(COP(=O)(O)OP(=O)(O)OP(=O)(O)O)O[C@@H](n2cnc3c(N)nc(F)nc32)C[C@@H]1O	human	plasma	oral	15 mg	single dose	6
O=C(Nc1c(Cl)cncc1Cl)c1ccc(OC(F)F)c(OCC2CC2)c1	human	plasma	oral	0.375 mg	multiple doses, once daily	0.75
CS(=O)(=O)CCC#N	human	plasma	oral	1000 mg	single dose, fasted	1.5
C[C@@H](Nc1cc(F)cc(F)c1)c1cc(C(=O)N(C)C)cc2c(=O)cc(N3CCOCC3)oc12	human	plasma	oral	180 mg	single dose, patients	1.98
C=CC(=O)N(C)CCOc1c(N)ncnc1-c1cc(F)cc(NC(=O)c2ccc(C3CC3)cc2F)c1C	human	blood	oral	1.5 mg	single dose, healthy volunteers	0.5
Cc1nc(NC(=O)N2CCC[C@H]2C(N)=O)sc1-c1ccnc(C(C)(C)C(F)(F)F)c1	human	plasma	oral	180 mg	patients	2.46
COc1cc(N2CCC(N3CCN(C)CC3)CC2)ccc1Nc1ncnc(Nc2ccccc2S(=O)(=O)C(C)C)n1	human	plasma	oral	25 mg	multiple doses, patients	2.48
CO[C@H]1/C=C\C=C(/C)C(=O)NC2=CC(=O)C(NCCN(C)C)=C(C[C@@H](C)C[C@H](OC)[C@H](O)[C@@H](C)/C=C(\C)[C@@H]1OC(N)=O)C2=O	human	plasma	intravenous	27 mg/m²	patients, infusion	0.9
FC(F)(F)c1ccc(CNc2ccc(Cc3c[nH]c4ncc(Cl)cc34)cn2)cn1	human	plasma	oral	600 mg	single dose, healthy volunteers	2.5
CC(C)[C@](O)(c1ccc2cc(OC(F)F)c(OC(F)F)cc2c1)c1c[nH]nn1	female human	plasma	oral	600 mg	single dose	2.5
Oc1cc(O)c2c(c1)O[C@@H](c1ccc(O)c(O)c1)[C@@H](O)C2	human	plasma	oral	10 mg	single dose	1
CO[C@@H]1[C@H](OC(=O)N2CC(CCN3CCOCC3)C2)CC[C@]2(CO2)[C@H]1[C@@]1(C)O[C@@H]1CC=C(C)C	human	plasma	subcutaneous	0.2 mg	single dose, healthy volunteers	0.28
NS(=O)(=O)NCCNc1nonc1C(=NO)Nc1ccc(F)c(Br)c1	human	plasma	oral	500 mg	multiple doses, twice daily, steady state, patients	2
CC(C)n1cc(C#N)c2cc(-n3cc(C(=O)O)cn3)ccc21	human	plasma	oral	800 mg	multiple doses, once daily, steady state	4
C[C@@]1(c2cc(NC(=O)c3ccc(C#N)cn3)ccc2F)C=CSC(N)=N1	human	plasma	oral	10 mg	single dose	0.88
